# Assay outcomes deposited in PubChem BioAssay by several laboratories.
# STAT3 inh: STAT3 signaling inhibition | U3A cells, IL-6 STAT3-luciferase reporter, luminescence; host cell line lacks STAT1 | inhibition, % at 5.5 µM | 190,000 compounds, 0.89% hits | AID 862;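 active = inhibition above the mean inhibition across all screened compounds plus 3 SD, cut at about 44% in these data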
# STAT3 act: increases IL-6 driven STAT3 reporter signal; U3A cells, IL-6 STAT3-luciferase reporter, luminescence; 100% = signal with IL-6 EC80 alone; activation (% of control), % at 5.6 µM; 190,000 compounds, 0.91% hits; AID 871;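 active = activation above the screen-wide mean of compound activation plus 3 SD, cut at about 130% in these data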
#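 Assay system – human STAT1-deficient U3A cells with stable STAT3-luciferase reporter · Also added – IL-6 (33 ng/mL) · Schedule – compound 1 h, then IL-6 6 h at 37 °C · Technique – reporter luminescence signal · Evaluation – % activation versus median of IL-6-stimulated wells · Benchmarks – IL-6-only wells as 100% reference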
# NF-kB expr up: compounds increasing NF-kB expression in human neuronal cells; NF-kB reporter expression; hits give high values; fold change at 12.5 µM; 190,000 compounds, 1.6% hits; AID 1239; in the data active = fold change above about 3.3
# STAT1 blocker: STAT1 signaling inhibition; NIH 3T3 STAT1-luciferase reporter, IFN-gamma, luminescence; inhibition, % at 5.5 µM; 200,000 compounds, 0.35% hits;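 active = inhibition above a set limit, the mean inhibition across all tested compounds plus 3 SD, cut at about 34% in these data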
# APP 5'UTR act: APP 5'UTR luciferase reporter activation; 190,000 compounds, 1% hits; SH-SY5Y APP 5'UTR luciferase reporter, luminescence; zero percent = DMSO vehicle wells; activation, % at 2 µM;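 active = activation above a set limit, based on mean plus 3 SD of controls, cut at about 140% in these data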
# STAT1 activator: activators of IFN-gamma induced STAT1 signaling; 200,000 compounds, 2.6% hits; activation (% of control), % at 5.5 µM; NIH 3T3 STAT1-luciferase reporter, luminescence; 100% = IFN-gamma alone, no compound;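 active = activation above the screen-wide mean activation plus 3 SD, cut at about 130% in these data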
# A number is an active result; . = inactive. Hits are enriched below; roughly 5.1% of the tested compounds scored in any of these assays.
SMILES,STAT3 inh,STAT3 act,NF-kB expr up,STAT1 blocker,APP 5'UTR act,STAT1 activator
CC(C)NC(=O)c1cc(-c2cccs2)on1,.,.,3.97,.,.,.
COc1ccccc1C(=O)NCc1ccc2c(c1)OCO2,.,.,.,.,.,.
Cc1ccc(-c2nc3ccsc3c(=O)[nH]2)cc1,.,.,.,.,198,.
c1ccc(OCc2nc3ccccc3[nH]2)cc1,.,.,.,.,.,129
CC(C)c1nc(SCC(=O)Nc2c[nH]c(=O)[nH]c2=O)c2cnn(-c3ccccc3)c2n1,.,.,.,.,.,.
O=C(CC1C(=O)NCCN1Cc1ccccc1C(F)(F)F)NCCn1cccn1 (stereo unspecified),.,.,.,.,.,.
Cn1c(=O)n(C)c2cc(NC(=O)COc3ccc(Cl)cc3)ccc21,.,.,.,.,.,.
O=C(/C=C/c1ccccc1Cl)c1ccc[nH]1,.,.,4.3,.,.,.
CCCN1CCc2c(sc(NC(=S)NC(=O)c3ccccc3)c2C#N)C1,.,.,.,.,.,.
CCc1ccc(-c2cn3nc(C)c(C)nc3n2)cc1,110,.,.,85,.,.
O=C(O)CCS(=O)(=O)c1nc(-c2cccs2)cc(C(F)(F)F)n1,.,.,.,.,.,.
CCc1ccc2nc(N)sc2c1,.,.,.,.,.,.
Cc1ccc(Nc2cc(C)nc(N3CCOCC3)n2)cc1,.,133.8,.,.,.,.
O=C(C[n+]1cnn(CC(=O)c2ccc(Cl)cc2Cl)c1)c1ccc([N+](=O)[O-])cc1,.,.,.,.,.,.
N/C(=N\OC(=O)c1cc(Cl)ccc1Cl)c1ccncc1,.,.,.,.,.,141
Cc1nc(COC(=O)c2ccc(CO)cc2)cs1,.,.,.,.,.,.
CCOC(=O)c1sc(Nc2nc3c(OC)cccc3s2)nc1C,.,136,.,.,.,.
S=C(NCC1CCCO1)N1CCN(c2nc(-c3ccccc3)cs2)CC1 (stereo unspecified),.,.,.,.,.,.
O=C(c1cc2cc([N+](=O)[O-])ccc2s1)N1CCCCC1,.,.,.,.,.,.
c1ccc(-c2nc(-c3ccncc3)no2)cc1,.,.,.,.,.,137.5
Oc1ccccc1Nc1ncnc2c1oc1ccccc12,.,158,.,.,.,.
COc1ccnc(Oc2ccccc2)c1C(N)=O,.,.,.,.,.,.
O=C(CSc1nnc2c(Cl)cc(C(F)(F)F)cn12)N(Cc1ccccc1)Cc1ccccc1,.,.,.,.,.,.
S=C(Nc1ccc(Br)cc1)NC1CCCCC1,.,.,.,.,.,.
Brc1ccc(-c2ccc(/C=N/Nc3nc4ccccc4[nH]3)o2)cc1,.,.,.,.,.,138
SMILES,STAT3 inh,STAT3 act,NF-kB expr up,STAT1 blocker,APP 5'UTR act,STAT1 activator
CCOc1ncccc1C(=O)Nc1nc(SC)ns1,.,.,.,.,.,.
COc1ccc(C2=Nn3c([n+](C)c4ccccc43)SC2)cc1,.,.,.,35,.,.
CCC(=O)Nc1cc(C(=O)OCC(=O)c2ccccc2)ccc1C,.,.,.,.,.,143.7
S=C(NCCCN1CCOCC1)Nc1cccc(-c2nnc3n2CCCCC3)c1,.,.,.,.,.,.
O=C(CSC1=Nc2ccccc2C2=NC(Cc3c[nH]c4ccccc34)C(=O)N12)NC1CCCCC1 (stereo unspecified),.,.,.,.,.,.
CN(C)c1ccc(-c2nc3ccccn3c2/N=C/c2ccc(Br)cc2)cc1,.,.,.,.,158,134
CCOc1ccc(NC(=O)c2ccccc2OC)cc1,.,133,.,.,.,.
Cc1c(C(=O)NCc2ccoc2)oc2ccc3c(c12)C(=O)CC(C)(C)O3,.,.,3.85,.,.,146.5
COc1ccc2nc3sc(C(=O)NCCN4CCc5ccccc5C4)cc3cc2c1,.,.,.,.,.,128.9
CCOC(=O)c1c(C)[nH]c(C(=O)Nc2ccc3c(c2)OCO3)c1C,.,.,7.8,.,164,141
CCC(=O)N1CCN(c2ccc(NC(=O)c3cc4ccccc4o3)cc2)CC1,.,.,.,.,.,.
O=C1C(Cc2c[nH]c3ccccc23)NC(=S)N1Cc1ccccc1 (stereo unspecified),.,.,.,.,.,.
CC(=O)c1ccc(N/C=C\C(=O)c2ccc(C)cc2)cc1,.,.,.,.,.,148
CCOC(=O)c1sc(NC(=O)Nc2ccc(Cl)cc2)nc1C,.,.,.,.,.,129
